Results from ChEMBL document CHEMBL3864128, “Syntheses of new 3-thiazolyl coumarin derivatives, in vitro α-glucosidase inhibitory activity, and molecular modeling studies” (Eur J Med Chem, 2016).

Assay: Inhibition of alpha-glucosidase (unknown origin) using PNP glycoside as substrate preincubated for 30 mins followed by substrate addition after 60 mins by spectrophotometric analysis
Design: species or system Homo sapiens
Procedure, shortened: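 Enzyme activity run in 50 mM phosphate buffer, pH 6.8, containing 5% v/v DMSO. Inhibitors pre-incubated with enzyme 30 min at 37 °C, then PNP glycoside substrate added and reaction run 60 min at 37 °C. Absorbance read at 400 nm. Triplicate runs at five concentrations spanning the IC50 estimated in a first round; means adopted.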

IC50 [µM]	SMILES
2.9	COc1ccc(/N=c2\scc(-c3cc4ccccc4oc3=O)n2NC(=O)c2ccc(C)cc2C)cc1
1.4	COc1ccc(/N=c2\scc(-c3cc4ccccc4oc3=O)n2NC(=O)c2ccc(C(C)(C)C)cc2)cc1
2.5	COc1ccc(C(=O)Nn2c(-c3cc4ccccc4oc3=O)cs/c2=N\c2ccc(Cl)c(Cl)c2)c(OC)c1
4.06	O=C(Nn1c(-c2cc3ccccc3oc2=O)cs/c1=N\c1cccc(Br)c1)c1ccccc1O
9.45	COc1ccc(/N=c2\scc(-c3cc4ccccc4oc3=O)n2NC(=O)c2ccc(Br)cc2)cc1
9.19	COc1cc(OC)cc(C(=O)Nn2c(-c3cc4ccccc4oc3=O)cs/c2=N\c2cccc(Br)c2)c1
7.4	COc1ccc(/N=c2\scc(-c3cc4ccccc4oc3=O)n2NC(=O)c2ccc(OC)cc2OC)cc1
0.12	O=C(Nn1c(-c2cc3ccccc3oc2=O)cs/c1=N\c1ccc(Cl)c(Cl)c1)c1ccccc1O
1.1	COc1ccc(/N=c2\scc(-c3cc4ccccc4oc3=O)n2NC(=O)c2ccccc2O)cc1
16.2	COc1ccc(/N=c2\scc(-c3cc4ccccc4oc3=O)n2NC(=O)c2ccccc2OC)cc1
6.5	COc1ccc(/N=c2\scc(-c3cc4ccccc4oc3=O)n2NC(=O)c2ccccc2)cc1
0.78	CC(C)(C)c1ccc(C(=O)Nn2c(-c3cc4ccccc4oc3=O)cs/c2=N\c2ccc(Cl)c(Cl)c2)cc1
8.1	COc1ccc(/N=c2\scc(-c3cc4ccccc4oc3=O)n2NC(=O)c2cc(OC)cc(OC)c2)cc1
3.6	COc1ccc(/N=c2\scc(-c3cc4ccccc4oc3=O)n2NC(=O)c2ccc(OC)cc2)cc1
